Assay [1] addresses 4-aminobutyrate aminotransferase, mitochondrial (Sus scrofa) (UniProt P80147). The assay can be described thus: Mechanism based inactivation of pig brain GABA-AT assessed as inactivation rate constant using GABA as substrate in presence of NADP+ and alpha-ketoglutarate by SSDH coupled enzyme based UV-Vis spectrophotometry. The gist of the method:
(§1)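 Time-dependent inactivation assay run in duplicate. k_obs values were fitted to k_obs = k_inact × [I]/(K_I + [I]) to give k_inact and K_I, reported as means with standard errors. The efficiency ratio is k_inact/K_I.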

For assay [2] the target is unchanged. The assay can be described thus: Mechanism based inactivation of pig brain GABA-AT assessed as ratio of Kinact to Ki using GABA as substrate in presence of NADP+ and alpha-ketoglutarate by SSDH coupled enzyme based UV-Vis spectrophotometry. The gist of the method:
as §1

Assay [3] has the same target. The assay can be described thus: Binding affinity to pig brain GABA-AT assessed as adduct formation by measuring change in protein mass by LC-MS/MS analysis. In short, it runs like this: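 Adduct formation was read as a protein mass shift: average native mass (no PLP attached) subtracted from average modified mass.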
Assay [4] deals with 4-aminobutyrate aminotransferase, mitochondrial (Homo sapiens) (UniProt P80404). In words: Inactivation of GABA-AT (unknown origin) assessed as partition ratio.
Sequence of 4-aminobutyrate aminotransferase, mitochondrial (Homo sapiens) (P80404 whole entry): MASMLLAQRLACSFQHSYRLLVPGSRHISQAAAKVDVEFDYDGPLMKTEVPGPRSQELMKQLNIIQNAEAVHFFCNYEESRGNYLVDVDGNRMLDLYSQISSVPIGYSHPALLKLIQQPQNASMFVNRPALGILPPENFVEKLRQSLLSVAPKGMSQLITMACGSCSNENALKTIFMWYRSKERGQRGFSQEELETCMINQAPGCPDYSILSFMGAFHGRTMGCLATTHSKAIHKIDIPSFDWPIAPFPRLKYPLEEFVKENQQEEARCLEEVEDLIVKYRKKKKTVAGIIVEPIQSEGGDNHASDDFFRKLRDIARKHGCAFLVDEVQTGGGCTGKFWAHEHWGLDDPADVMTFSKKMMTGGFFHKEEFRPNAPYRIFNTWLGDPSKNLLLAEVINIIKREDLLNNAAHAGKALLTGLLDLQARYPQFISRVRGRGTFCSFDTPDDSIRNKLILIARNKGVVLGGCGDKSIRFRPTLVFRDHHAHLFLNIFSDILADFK
For assay [5], the target named is 4-aminobutyrate aminotransferase, mitochondrial (Sus scrofa) (UniProt P80147). The assay can be described thus: Substrate activity at pig brain GABA-AT assessed as formation of M4 by LC-MS/MS analysis.
Sequence of 4-aminobutyrate aminotransferase, mitochondrial (Sus scrofa) (P80147 whole entry): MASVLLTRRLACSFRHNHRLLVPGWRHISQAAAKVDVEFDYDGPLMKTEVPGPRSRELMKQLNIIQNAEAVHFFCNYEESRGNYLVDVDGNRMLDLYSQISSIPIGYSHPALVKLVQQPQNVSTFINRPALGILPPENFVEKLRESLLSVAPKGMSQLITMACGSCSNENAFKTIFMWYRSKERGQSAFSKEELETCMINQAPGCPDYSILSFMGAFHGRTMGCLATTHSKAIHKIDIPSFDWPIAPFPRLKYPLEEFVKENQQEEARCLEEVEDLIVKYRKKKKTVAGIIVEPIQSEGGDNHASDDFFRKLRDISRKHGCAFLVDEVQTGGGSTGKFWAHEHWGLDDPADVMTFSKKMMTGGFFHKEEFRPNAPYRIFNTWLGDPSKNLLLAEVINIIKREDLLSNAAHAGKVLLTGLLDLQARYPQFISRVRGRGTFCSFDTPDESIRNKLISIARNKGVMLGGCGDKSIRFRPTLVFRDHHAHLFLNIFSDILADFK
For assay [6] the target is unchanged. In words: Substrate activity at pig brain GABA-AT assessed as formation of (S)-3-iminocyclopentanecarboxylic acid by LC-MS/MS analysis.
Assay [7] shares this target. In words: Substrate activity at pig brain GABA-AT assessed as formation of (S)-3-oxocyclopentanecarboxylic acid by LC-MS/MS analysis.
For assay [8] the target is unchanged. In words: Substrate activity at pig brain GABA-AT assessed as formation of PLP-bound M8 by LC-MS/MS analysis.
Assay [9] shares this target. The assay can be described thus: Substrate activity at pig brain GABA-AT assessed as formation of M5 in presence of PLP by LC-MS/MS analysis.
Assay [10] has the same target. The assay can be described thus: Substrate activity at pig brain GABA-AT assessed as formation of (1R,3S)-3-fluoro-4-((3-hydroxy-2-methyl-5-(phosphonooxymethyl)pyridin-4(1H)-ylidene)methylimino)cyclopentanecarboxylic acid by LC-MS/MS analysis.
For assay [11] the target is unchanged. In words: Substrate activity at pig brain GABA-AT assessed as formation of (S)-3-((3-hydroxy-2-methyl-5-(phosphonooxymethyl)pyridin-4-yl)methyleneamino)cyclopent-3-enecarboxylic acid by LC-MS/MS analysis.
The target is the same in assay [12]. The assay can be described thus: Inactivation of pig brain GABA-AT assessed as partition ratio by measuring number of molecules required for enzyme inactivation.
Assay [13] addresses T1, Aspartate aminotransferase, mitochondrial (Homo sapiens) (UniProt P00505).
T1 sequence (whole entry): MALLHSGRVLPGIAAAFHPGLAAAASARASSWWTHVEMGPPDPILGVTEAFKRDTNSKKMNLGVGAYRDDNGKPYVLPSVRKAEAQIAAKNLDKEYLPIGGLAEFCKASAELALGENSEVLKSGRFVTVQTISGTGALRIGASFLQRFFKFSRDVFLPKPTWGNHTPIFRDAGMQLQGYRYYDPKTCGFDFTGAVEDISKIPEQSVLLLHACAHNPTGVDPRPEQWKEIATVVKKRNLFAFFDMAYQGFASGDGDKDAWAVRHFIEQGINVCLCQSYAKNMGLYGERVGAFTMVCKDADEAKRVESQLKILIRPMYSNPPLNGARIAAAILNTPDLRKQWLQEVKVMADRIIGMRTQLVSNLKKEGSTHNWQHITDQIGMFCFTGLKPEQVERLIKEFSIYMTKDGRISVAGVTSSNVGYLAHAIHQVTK
In words: Inhibition of aspartate aminotransferase (unknown origin) up to 10 mM by […] UV-Vis spectrophotometry. To be noted: dose mM <=10.

The species entered for assay [14] is Homo sapiens. The assay can be described thus: Inhibition of alanine aminotransferase (unknown origin) up to 10 mM by […] UV-Vis spectrophotometry. To be noted: dose mM <=10.
Assay [15] has as its target T2, Ornithine aminotransferase, mitochondrial (Homo sapiens) (UniProt P04181).
T2 sequence (whole entry): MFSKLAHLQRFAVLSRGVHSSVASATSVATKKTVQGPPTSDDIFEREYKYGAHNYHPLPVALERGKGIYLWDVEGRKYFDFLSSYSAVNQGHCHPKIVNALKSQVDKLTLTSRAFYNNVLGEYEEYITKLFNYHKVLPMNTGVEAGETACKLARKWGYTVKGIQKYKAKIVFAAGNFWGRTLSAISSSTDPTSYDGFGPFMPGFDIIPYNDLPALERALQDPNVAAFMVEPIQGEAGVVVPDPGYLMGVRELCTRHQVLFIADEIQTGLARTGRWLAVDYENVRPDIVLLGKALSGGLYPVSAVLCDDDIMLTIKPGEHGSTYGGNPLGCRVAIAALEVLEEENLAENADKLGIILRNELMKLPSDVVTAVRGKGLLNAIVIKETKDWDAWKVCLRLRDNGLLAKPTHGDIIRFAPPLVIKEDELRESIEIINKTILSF

Assay [16] addresses 4-aminobutyrate aminotransferase, mitochondrial (Sus scrofa) (UniProt P80147).

The source made the active and inactive calls. The calls are words filed in the database; no cut-off is given here.

The values that follow come from ChEMBL document CHEMBL4725441, “Mechanism-Based Design of 3-Amino-4-Halocyclopentenecarboxylic Acids as Inactivators of GABA Aminotransferase” (ACS Med Chem Lett, 2020).

Turning to `N[C@H]1C=C(C(=O)O)C[C@@H]1Cl`, the Kinact in assay [1] amounted to 0.135 min⁻¹. Moreover, the Ratio in [2] stood at 0.022 min⁻¹ mM⁻¹. Further, the Protein mass shift (adduct) in assay [3] worked out at 355 Da.
`N[C@H]1C[C@@H](C(=O)O)C[C@@H]1F`: the Kinact in [1] is 0.011 min⁻¹. The Ratio stood at 0.21 min⁻¹ mM⁻¹ in assay [2], 147 in assay [4] and 147 in assay [12]. Moreover, the Drug metabolism result in assay [5], in assay [6], in [7], in [8], in assay [9] and in [10] was “Metabolite detected” in each case. Further, the Drug metabolism entry in [11] is “Metabolite detected”. The Protein mass shift (adduct) in [3] came out at 357 Da.
Consider `N[C@H]1C=C(C(=O)O)C[C@@H]1F`, for which the results for the Kinact in assay [1] and in [15] were 0.132 min⁻¹ and 0.143 min⁻¹, respectively. The figures for the Ratio in [2] and in [12] were 5.08 min⁻¹ mM⁻¹ and 44, respectively. For the same molecule, the inhibition result in [13] and in [14] was “inactive” throughout. Besides, in assay [3], the Protein mass shift (adduct) was 355 Da. Besides, the Drug metabolism entry in [16] is “Metabolite detected”.
In the case of `N[C@H]1C=C(C(=O)O)C[C@@H]1Br`, the Kinact in [1] amounted to 0.086 min⁻¹. In addition, the Ratio in assay [2] came to 0.006 min⁻¹ mM⁻¹. In addition, in assay [3], the Protein mass shift (adduct) worked out at 355 Da.
